Where “and” joins values, the source holds several entries; their conditions need not be identical. Equal entries are not always repeated. Where two headings read alike, the source gives them in different places.

The subject of data set [1] is U87-MG cells. To be noted: in vitro; cited from earlier work.
In another data set the test system is GBM flank xenografts. The note with it: ISA27 alone; cited from earlier work.
Data set [2] in a line: Pharmacokinetic analysis of nutlin3 in NSG mice. Format: in vivo. A digest of the protocol:
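Racemic nutlin3 was given orally to NSG mice. Plasma was collected, flash-frozen and kept at −80°C. Drug was recovered by liquid-liquid extraction and quantified by HPLC-MS/MS (API 4000) to derive pharmacokinetic parameters.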

A short description of data set [3]: Nutlin3 concentration in U87-MG flank xenografts. Format: in vivo, NSG mice. To be noted: 4 hours postadministration. The gist of the method: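 Tumors from NSG mice bearing U87-MG flank xenografts were collected 4 h after oral nutlin3 dosing. A vehicle-treated tumor served as background control. Samples were flash-frozen and stored at −80°C. Nutlin3 was recovered by liquid-liquid extraction and quantified by HPLC-MS/MS (API 4000), with caylin as internal standard. Two tumor samples were analyzed.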

For the next data set, the system named is U87-MG flank xenografts. Description: Efficacy in ectopic U87-MG flank xenografts. Format: in vivo, NSG mice. The note with it: 5 mg/kg TMZ, 100 mg/kg nutlin3; 2 treatment cycles. The gist of the method:
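NSG mice received 4 × 10^6 U87-MG cells in the right flank. At approximately 150 mm3, tumor-bearing mice were randomized into cohorts of 6–8. Dosing was oral: vehicle, 5 mg/kg TMZ, 100 mg/kg racemic nutlin3, or the combination, for 2 treatment cycles. Caliper measurements were taken twice weekly, and volume = (α2 × β)/2 (α shorter, β longer dimension). Data are mean ± SEM.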

In data set [4] the test system is GBM10 intracranial tumors. Description: Survival in orthotopic intracranial GBM10 xenograft model. In kind it is in vivo, NSG mice.
The format of data set [5] is in vivo, NSG mice. The note with it: peripheral blood, three cycles.
Data set [6] relates to U87-MG cells. Description: Western blot analysis of target proteins and cell cycle markers. In kind it is cell-based, human. A digest of the protocol:
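U87-MG cells were treated with vehicle, 25 μM TMZ, 5 μM nutlin3a, or the combination for 24 h or 72 h. RIPA lysates were resolved on 4–20% SDS-PAGE and transferred to nitrocellulose. Primary antibodies were used at 1:1000 and HRP secondaries at 1:5000, with chemiluminescent film detection. Densitometry was normalized to loading control and expressed relative to vehicle. Six independent experiments at 24 h; two at 72 h.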
A general note: Immunoblotting shows a protein as a band on a membrane.

The subject of the next data set is GBM10 flank tumors. Description: Western blot analysis of GBM10 flank tumor lysates. To be noted: 66 mg/kg TMZ, 100 mg/kg nutlin3a, 3 consecutive days; for MDM2 and p53 levels in tumors: 2 hours after last dose. In kind it is in vivo, NSG mice. The gist of the method: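 NSG mice received 5 × 10^6 GBM10 cells in the right flank. At approximately 200 mm3, mice were dosed orally for 3 consecutive days with vehicle, 66 mg/kg TMZ, 100 mg/kg nutlin3a (methylcellulose/Tween 80), or the combination. Tumors were harvested 2 h after the last dose. Lysates were made in RIPA buffer with protease/phosphatase inhibitors, run on 4–20% SDS-PAGE, and transferred to nitrocellulose. Detection was by HRP-chemiluminescence, with densitometry normalized to loading control.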

The conditions of data set [7]: rats; administration for 10 days; effects reversible; cited from earlier work.
For data set [8] the following is noted: monkeys; administration for 10 days; effects reversible; cited from earlier work.
Data set [9] can be described thus: Dose-response curves of nutlin enantiomers. The note with it: nutlin3a vs nutlin3b; data not shown.
A short description of data set [10]: Nutlin3a concentrations in normal brain and intracranial tumor tissue. In kind it is in vivo, NSG mice. The note with it: 100 mg/kg nutlin3a; 4 hours. A digest of the protocol: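 NSG mice carried GBM10, GBM43 or SK28 melanoma cells implanted stereotactically in the right cerebral hemisphere. At 21 days post-implantation, mice received 100 mg/kg nutlin3a orally; tumor-free mice were dosed likewise. After 4 h, plasma and brains were collected and the tumor area was excised. Samples were frozen at −80°C, extracted by liquid-liquid extraction, and assayed by HPLC-MS/MS. Each point is one mouse.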

The test system of data set [11] is GBM10 cells. Description: Wound-healing assay. To be noted: 25 μM TMZ, 10 μM nutlin3a; 12 hours. Format: cell-based, human. A digest of the protocol:
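GBM10 monolayers at 80–90% confluence were scratched with a pipette tip. Debris was washed off with medium, cells were rinsed in serum-free DMEM, and the gap was photographed at hour 0. Cells were then cultured in DMEM with 10% FBS containing vehicle, 25 μM TMZ, 10 μM nutlin3a, or the combination for 12 h. The marked gap was imaged every 2 h and its width measured. Three repeats.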

The subject of data set [12] is GBM10 cells. Description: Matrigel invasion assay. In kind it is cell-based, human. To be noted: 25 μM TMZ, 10 μM nutlin3a; 8 hours.
Data set [13] has as its system U87-MG cells. Description: Apoptosis assay. Format: cell-based, human. To be noted: 25 μM TMZ, 1.25 or 5 μM nutlin3a; Day 5 posttreatment. The gist of the method: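 U87-MG cells were treated with vehicle, 25 μM TMZ, 1.25 or 5 μM nutlin3a (DMSO stock diluted in medium), or TMZ/nutlin3a combinations. TMZ was dissolved in PBS or medium and used immediately. On Day 5 post-treatment, cells were stained with Annexin V-FITC and 7-AAD. Early apoptotic and late apoptotic/necrotic fractions were quantified by flow cytometry.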

Data set [14] concerns GBM10 cells. Description: Western blot analysis of target proteins and cell cycle markers. Format: cell-based, human. A digest of the protocol: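 Cultured GBM10 cells were treated with vehicle, 25 μM TMZ, 10 μM nutlin3a, or the combination for 72 h (cell-cycle markers). A second set received 200 μM TMZ plus 2 μM nutlin3a for 24, 48 or 72 h. RIPA lysates were run on 4–20% SDS-PAGE and transferred to nitrocellulose. Primary antibodies were used at 1:1000 and HRP secondaries at 1:5000, with chemiluminescent detection. Densitometry was normalized to loading control relative to vehicle (24 h: 3 independent experiments).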

The conditions of data set [15]: murine bone marrow; cited from earlier work.
Where [16] appears, read: 25 μM TMZ, 5 μM nutlin3a, 24 hours.

`O=C1[C@@H]2CS[C@@]3(C(=O)Nc4ccccc43)N2C(=O)N1Cc1ccc(Cl)cc1` [ISA27]: the “Interaction with TMZ to kill U87-MG cells” value with U87-MG cells [1] was “synergized”. For the same compound, the “Growth of GBM flank xenografts” value with GBM flank xenografts is “inhibited growth”.
`COc1ccc(C2=N[C@@H](c3ccc(Cl)cc3)[C@@H](c3ccc(Cl)cc3)N2C(=O)N2CCNC(=O)C2)c(OC(C)C)c1` [nutlin3]: in data set [2] (NSG, mouse, in vivo, po), the Cmax is 20400 ng/mL and 37 µM; the Tmax came to 1 h; the Vd/F came out at 0.113 L; the half-life was 4.5 h. In data set [2] (racemic nutlin3, NSG mice), the Cl/F was 0.29 mL/min. In addition, in [3], the “Nutlin3 in U87-MG flank xenografts” value is on record as “detected”. Besides, the “Tumor growth / tumor volume compared with vehicle” value in the data set with U87-MG flank xenografts was “significantly slowed tumor growth”.
In the case of `Cn1nnc2c(C(N)=O)ncn2c1=O` [TMZ, temozolomide], in the data set with U87-MG flank xenografts, the “Tumor growth / tumor volume compared with vehicle” value is given as “significant decrease in tumor volume”. The “Survival compared with vehicle or nutlin3a” value in [4] (66 mg/kg TMZ once daily, 100 mg/kg nutlin3a, 2 cycles, p < 0.05) is given as “significantly increased”. The “Increase in survival compared with vehicle-treated mice” value in data set [4] (three 5-day cycles) is recorded as “approximately 13%”. Further, the “White and red blood cell counts compared with vehicle-treated mice” value in [5] (Day 30 and Day 43) is on record as “significant decrease”. The Platelets entry in [5] (Day 30 only) is on record as “significantly decreased”. The “Levels of total p53, p53 (S15) and MDM2” value with U87-MG cells [6] (setting [16]) is on record as “increased”. Also, the APE1 level result with U87-MG cells [6] (72 hours) is listed as “decreased”. In addition, in the data set on GBM10 flank tumors, the “p53 (S15) levels in tumors” value was “increased”; the “MDM2 and p53 levels in tumors” value is “increased”.
On to `CCOc1cc(C(C)(C)C)ccc1C1=N[C@@](C)(c2ccc(Cl)cc2)[C@@](C)(c2ccc(Cl)cc2)N1C(=O)N1CCN(CCCS(C)(=O)=O)CC1` [RG7112], for which the Platelet production result in data set [7] and in data set [8] was “decreased platelet production” each time.
As to `COc1ccc(C2=N[C@@H](c3ccc(Cl)cc3)[C@@H](c3ccc(Cl)cc3)N2C(=O)N2CCNC(=O)C2)c(OC(C)C)c1` [nutlin3a], in [9], the “Relative potency of enantiomers” value is “more potent enantiomer”. The “Nutlin3a levels in brain tumor tissues versus normal brain tissue” value in [10] is “higher levels”. Further, the “Survival of mice with intracranial GBM tumors, single agent” value in data set [4] (100 mg/kg nutlin3a twice daily, 2 consecutive 5-day cycles) is “did not increase survival”. Also, in the data set on GBM10 cells [11], the GBM10 migration entry is “significantly inhibited”. The GBM10 invasion entry with GBM10 cells [12] is listed as “significantly inhibited”. The “Early and late apoptotic/necrotic cells compared with control or TMZ alone” value in the data set on U87-MG cells [13] was “significant increases”. In the data set with U87-MG cells [6] (5 μM nutlin3a, 25 μM TMZ, 72 hours), the “Cell cycle arrest by cell cycle–specific markers (pRb S780, pHH3, TopoIIα)” value was “arrested in G0/G1”. Moreover, in the data set on U87-MG cells [6] (setting [16]), the “Levels of total p53, p53 (S15) and MDM2” value is “increased”; the p21 levels entry is reported as “increased”. Also, the APE1 level entry in the data set on U87-MG cells [6] (72 hours) is recorded as “decreased”. Also, the “Cell cycle arrest by cell cycle–specific markers (pRb S780, pHH3, TopoIIα)” value with GBM10 cells [14] (10 μM nutlin3a, 25 μM TMZ, 72 hours) was “arrested in G0/G1”. Moreover, the “MDM2 and p21 levels” value in the data set on GBM10 cells [14] (200 μM TMZ, 2 μM nutlin3a, 24 hours) is “significantly increased”. The “MDM2 and p53 levels in tumors” value in the data set with GBM10 flank tumors is recorded as “increased”. Moreover, in data set [15], the “Nutlin3a detected in bone marrow” value is recorded as “low levels”.

In general, Cmax refers to the peak of the concentration-time curve. Broadly, the Tmax is the time at which the peak concentration occurs. The Vd/F is the volume of distribution divided by bioavailability. For orientation: half-life means the time needed for the level to fall by half in the phase considered. Higher therefore signals slow loss.
